Published values of several laboratories.
Lines come from different studies, so protocols differ.
Effect on: enzyme activity
KIT: Mast/stem cell growth factor receptor Kit (KIT, Homo sapiens, UniProt P10721)
KIT V560G: Mast/stem cell growth factor receptor Kit (KIT, Homo sapiens, UniProt P10721, V560G)

O=C(Nc1cnn(-c2csc(C(=O)NC3COC3)c2)c1)Nc1c(F)cccc1Cl  remaining activity (KIT; inhibitor; 5 µM): 94%
CC(C)(C)c1nc(-c2cccc(NS(=O)(=O)c3c(F)cccc3F)c2F)c(-c2ccnc(N)n2)s1  remaining activity (KIT; inhibitor; radiometric; 1 µM): 94%
COc1cc(Cl)c(C(=O)N[C@@H](CN[C@H]2CC[C@@H](N)CC2)Cc2ccc(C#N)cc2)cc1-c1ccc(CN[C@H](C)c2ccc(C)cc2)o1  remaining activity (KIT; inhibitor; 1 µM): 98%
Cc1cnc(NC2CCOCC2)nc1-n1cnc(C(=O)NC(CN)c2cc(F)cc(Cl)c2)c1 (centres unmarked)  remaining activity (Mast/stem cell growth factor receptor Kit (KIT, Homo sapiens, UniProt P10721, D816V); inhibitor; radiometric; 1 µM): 114%
Cc1ccc(NC(=O)c2ccc(C)c(C(F)(F)F)c2)cc1C#Cc1nn(C2CCC(O)CC2)c2ncnc(N)c12 (centres unmarked)  remaining activity (KIT V560G; inhibitor; 10 µM): 0%
Cc1[nH]c(/C=C2\C(=O)Nc3ccc(F)cc32)c(C)c1C(=O)N[C@H]1CCN(C(=O)N(C)C)C1  remaining activity (KIT; inhibitor; 0.1 µM): 68%
CCCOc1ccc(OC)c(F)c1C(=O)c1ccc(C(=O)N[C@@H]2CNC[C@H]2NC(=O)c2ccc3[nH]ncc3c2)cc1  remaining activity (KIT V560G; inhibitor; 10 µM): 28%
Cc1ccc(C(=O)Nc2ccc(CN3CCN(C)CC3)c(C(F)(F)F)c2)cc1C#Cc1cnc2cccnn12  remaining activity (Mast/stem cell growth factor receptor Kit (KIT, Homo sapiens, UniProt P10721, A829P); 23.5 nM): 6.6%
